The text below walks through data of ChEMBL document CHEMBL2146390, “Identification of Hydroxybenzoic Acids as Selective Lactate Receptor (GPR81) Agonists with Antilipolytic Effects” (ACS Med Chem Lett, 2012).

Active and inactive are the calls of the source.

Data set [1] addresses Hydroxycarboxylic acid receptor 1 (Homo sapiens, UniProt Q9BXC0). The experiment in a line: Agonist activity at human recombinant GPR81 transfected in african green monkey COS-7 cells after 20 mins by [35S]GTPgammaS binding assay. In kind it is functional, cell-based. The gist of the method: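 hGPR81 agonism measured by GTPγS binding, run as in an earlier cited report; EC50 values are the mean of at least two determinations with standard deviation.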
For orientation: GTPγS is a poorly hydrolysed GTP analogue; its binding reports G protein activation.

Data set [2] addresses G-protein coupled receptor 81 (Macaca mulatta, UniProt B9UM29). The experiment in a line: Agonist activity at monkey GPR81. In kind it is functional.
For data set [3], the target named is G-protein coupled receptor 81 (Canis lupus familiaris, UniProt B9UM26). Description: Agonist activity at dog GPR81. In kind it is functional.
Sequence of G-protein coupled receptor 81 (Canis lupus familiaris, UniProt B9UM26) (B9UM26 whole entry): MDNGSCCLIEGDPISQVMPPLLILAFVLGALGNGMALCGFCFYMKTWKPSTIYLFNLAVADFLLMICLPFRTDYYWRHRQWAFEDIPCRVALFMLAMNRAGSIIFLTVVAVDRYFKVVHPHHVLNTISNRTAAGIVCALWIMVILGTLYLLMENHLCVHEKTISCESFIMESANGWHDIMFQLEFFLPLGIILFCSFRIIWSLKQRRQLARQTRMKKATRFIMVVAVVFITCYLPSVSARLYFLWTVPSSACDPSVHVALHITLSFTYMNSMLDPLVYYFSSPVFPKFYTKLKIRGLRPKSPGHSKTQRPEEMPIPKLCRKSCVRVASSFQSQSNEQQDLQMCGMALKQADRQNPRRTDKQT
The target of a further data set is T1, Protein Gpr81 (Rattus norvegicus, UniProt G3V906).
T1 sequence (G3V906 whole entry): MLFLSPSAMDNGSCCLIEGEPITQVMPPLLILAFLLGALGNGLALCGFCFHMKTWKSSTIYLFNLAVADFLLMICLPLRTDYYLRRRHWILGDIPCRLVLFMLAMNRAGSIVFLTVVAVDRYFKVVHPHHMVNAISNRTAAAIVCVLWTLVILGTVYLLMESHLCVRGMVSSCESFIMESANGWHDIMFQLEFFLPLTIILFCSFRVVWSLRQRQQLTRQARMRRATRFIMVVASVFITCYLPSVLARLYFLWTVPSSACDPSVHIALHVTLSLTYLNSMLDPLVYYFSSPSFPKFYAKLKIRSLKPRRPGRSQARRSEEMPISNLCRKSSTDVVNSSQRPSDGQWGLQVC
Description: Agonist activity at rat GPR81. In kind it is functional.

The target in data set [4] is T2, Hydroxycarboxylic acid receptor 1 (Mus musculus, UniProt Q8C131).
T2 sequence (Q8C131 whole entry): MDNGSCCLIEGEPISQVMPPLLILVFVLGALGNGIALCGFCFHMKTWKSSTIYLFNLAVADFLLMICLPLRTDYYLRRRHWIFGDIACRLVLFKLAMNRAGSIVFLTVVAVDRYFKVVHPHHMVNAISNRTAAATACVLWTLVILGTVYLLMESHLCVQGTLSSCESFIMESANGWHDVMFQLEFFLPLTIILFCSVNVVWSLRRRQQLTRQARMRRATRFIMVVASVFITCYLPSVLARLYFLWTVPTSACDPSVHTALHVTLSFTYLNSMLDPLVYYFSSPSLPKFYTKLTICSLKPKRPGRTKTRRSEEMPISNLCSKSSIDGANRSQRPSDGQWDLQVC
The experiment in a line: Agonist activity at mouse GPR81. In kind it is functional.

Data set [5] can be described thus: Agonist activity at hamster GPR81. In kind it is functional, Cricetinae.
The nature of data set [6]: Tmax in C57B16/J mouse at 30 mg/kg, po. In kind it is ADME, organism-based. The conditions noted are these: in vivo. The arrangement: dose 30 mg/kg, route oral. The gist of the method: (§1)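 Mice received single oral doses of 30 or 100 mg/kg. Exposure was followed over time to derive tmax, AUCinf, Cmax (ng/mL, converted to μM) and t1/2.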
Data set [7] is described as follows: Tmax in C57B16/J mouse at 100 mg/kg, po. In kind it is ADME, organism-based. The arrangement: dose 100 mg/kg, route oral. The conditions noted are these: in vivo. The gist of the method: as §1
The nature of data set [8]: AUC (0 to infinity) in C57B16/J mouse at 30 mg/kg, po. In kind it is ADME, organism-based. The arrangement: dose 30 mg/kg, route oral, time infinity. The conditions noted are these: plasma. In a few lines:
as §1

The nature of data set [9]: AUC (0 to infinity) in C57B16/J mouse at 100 mg/kg, po. In kind it is ADME, organism-based. Also noted: time infinity, dose 100 mg/kg, route oral. The conditions noted are these: plasma. In a few lines:
as §1

A short description of data set [10]: Cmax in C57B16/J mouse at 30 mg/kg, po. In kind it is ADME, organism-based. Also noted: dose 30 mg/kg, route oral. The conditions noted are these: in vivo. In a few lines: as §1
Data set [11] can be described thus: Cmax in C57B16/J mouse at 100 mg/kg, po. As to conditions: in vivo. In kind it is ADME, organism-based. Also noted: dose 100 mg/kg, route oral. The gist of the method: as §1
Data set [12] in a line: Half life in C57B16/J mouse at 30 mg/kg, po. Also noted: dose 30 mg/kg, route oral. The conditions noted are these: in vivo. In kind it is ADME, organism-based. The gist of the method: as §1
Data set [13] can be described thus: Half life in C57B16/J mouse at 100 mg/kg, po. In kind it is ADME, organism-based. Also noted: dose 100 mg/kg, route oral. As to conditions: in vivo. The gist of the method:
as §1

Data set [14] deals with Mus musculus. Description: Antilipolytic activity in DIO C57B16/J mouse assessed as reduction in nonesterified free fatty acid cholesterol level at 30 mg/kg, po after 30 mins by enzymatic assay. In kind it is functional, organism-based. Also noted: dose 30 mg/kg. The gist of the method: (§2)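 Acute oral dosing at 30, 100 or 300 mg/kg in C57Bl6/J mice fed high-fat chow for 10 weeks (DIO) and fasted overnight. Nonesterified free fatty acid cholesterol (NEFAc) served as the lipolysis marker. Niacin 30 was a reference arm, and groups were compared with vehicle (P < 0.05, P < 0.01).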

In data set [15] the test system is Mus musculus. The experiment in a line: Antilipolytic activity in DIO C57B16/J mouse assessed as reduction in nonesterified free fatty acid cholesterol level at 100 mg/kg, po after 30 mins by enzymatic assay. In kind it is functional, organism-based. Also noted: dose 100 mg/kg. In a few lines:
as §2

In data set [16] the test system is Mus musculus. The experiment in a line: Antilipolytic activity in DIO C57B16/J mouse assessed as reduction in nonesterified free fatty acid cholesterol level at 300 mg/kg, po after 30 mins by enzymatic assay. In kind it is functional, organism-based. The arrangement: dose 300 mg/kg. The gist of the method: as §2

Sequence of Hydroxycarboxylic acid receptor 1 (Homo sapiens, UniProt Q9BXC0) (Q9BXC0 whole entry): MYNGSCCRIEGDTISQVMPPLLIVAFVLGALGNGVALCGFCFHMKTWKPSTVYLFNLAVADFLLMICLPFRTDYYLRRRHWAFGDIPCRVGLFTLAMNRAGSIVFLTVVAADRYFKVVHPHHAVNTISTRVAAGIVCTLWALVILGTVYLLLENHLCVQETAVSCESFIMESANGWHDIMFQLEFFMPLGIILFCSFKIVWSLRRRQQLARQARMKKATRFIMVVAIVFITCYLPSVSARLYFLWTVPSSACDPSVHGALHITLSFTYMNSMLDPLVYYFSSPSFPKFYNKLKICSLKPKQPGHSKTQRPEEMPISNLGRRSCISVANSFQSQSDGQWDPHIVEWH
Sequence of G-protein coupled receptor 81 (Macaca mulatta, UniProt B9UM29) (B9UM29 whole entry): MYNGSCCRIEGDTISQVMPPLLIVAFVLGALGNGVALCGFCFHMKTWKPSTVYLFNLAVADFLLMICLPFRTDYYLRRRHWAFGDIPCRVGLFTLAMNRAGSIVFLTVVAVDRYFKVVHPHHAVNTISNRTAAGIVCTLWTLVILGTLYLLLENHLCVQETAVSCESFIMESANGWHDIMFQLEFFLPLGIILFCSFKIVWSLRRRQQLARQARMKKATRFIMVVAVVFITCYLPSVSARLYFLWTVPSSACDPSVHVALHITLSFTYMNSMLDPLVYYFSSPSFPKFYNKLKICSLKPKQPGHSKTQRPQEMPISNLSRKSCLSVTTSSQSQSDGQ

In general, EC50 refers to the concentration needed to bring the measured effect to its halfway point. On to `O=C(O)c1cc(O)cc(C(F)(F)F)c1`, for which the EC50 in data set [1] was > 1000 µM. Still for that read-out and setting: next, `O=C(O)c1cc(O)cc(Br)c1`: 129 µM; `O=C(O)c1cc(O)cc(-c2ccccc2)c1`: > 1000 µM; `CC(C)(C)c1cc(O)cc(C(=O)O)c1`: > 1000 µM.

In the case of `O=P(O)(O)c1cc(O)cc(O)c1`, the EC50 in [1] is > 1000 µM. Still for that read-out and setting: the same measure for `O=C(O)c1cc(O)c[n+]([O-])c1`: > 1000 µM. Consider `O=C(O)c1cccc(O)c1` [3-HYDROXYBENZOIC ACID], for which the EC50 in data set [1] worked out at 184 µM. On the same count and under the same terms, the same measure for `Cc1cc(O)cc(C(=O)O)c1`: 42 µM; for `N#Cc1cc(O)cc(C(=O)O)c1`: > 1000 µM.

By Tmax is commonly meant the time from dosing to the highest level. As usually defined, the AUC(0-inf) is total exposure, with the tail of the curve extrapolated. By Cmax is commonly meant the peak of the concentration-time curve. For orientation: half-life means the time needed for the level to fall by half in the phase considered. Regarding `O=C(O)c1cc(O)cc(Cl)c1`, the EC50 is 16 µM in [1]; 17 µM in data set [2]; 67 µM in data set [3]; 7 µM on Protein Gpr81; 22 µM in data set [4]; 27 µM in data set [5]. In addition, the Tmax in data set [6] and in data set [7] was 30 min throughout. In addition, the AUC(0-inf) in data set [8] is 9360 ng·h/mL; in data set [9], 51300 ng·h/mL. Besides, the results for the Cmax in data set [10] and in data set [11] were 67.2 µM and 342 µM, respectively. Also, the half-life in [12] was 88.2 min; in [13], 66 min. Besides, the result with Mus musculus [14], in the data set with Mus musculus [15] and in the data set on Mus musculus [16] was Active. Turning to `COc1cc(O)cc(C(=O)O)c1`, the EC50 in data set [1] was > 1000 µM. Still for that read-out and setting: next, `O=C(O)c1cc(O)cc(O)c1` [3,5-DIHYDROXYBENZOIC ACID]: 377 µM. On to `O=C(O)c1cncc(O)c1`, for which the EC50 in [1] was > 1000 µM.

Take `CP(=O)(O)c1cc(O)cc(O)c1`: in [1], the EC50 was > 1000 µM.

Turning to `O=C(O)c1cc(O)cc(F)c1`, the EC50 in [1] came out at 38 µM.

Turning to `Oc1cc(O)cc(-c2nnn[nH]2)c1`, in data set [1], the EC50 was > 1000 µM. In the case of `O=C(O)c1cccnc1`, the outcome in the data set with Mus musculus [14] was Active. As to `OB(O)c1cccc(O)c1`, the EC50 in [1] is > 1000 µM.
